High-throughput results: PubChem, several laboratories
Efflux pump mplx: antifungal efflux pump inhibition, Nile Red retention; S. cerevisiae Candida pump triplex; inhibition, % at 10 µM; 330,000 compounds, 0.44% hits; AID 485275;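 active = plate passing quality check with inhibition over a set limit, or well fluorescence over plate mean plus 4 SD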;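 also: Nile Red retained in pooled yeast measured as flow cytometry median fluorescence; 0% = buffer negative control and 100% = Enniatin B positive control; higher means more Nile Red kept so more efflux inhibition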
CSC inhib: blocks cancer stem cells; cancer stem cell-like cells viability, luminescence; inhibition, % at 7.5 µM; 300,000 compounds, 1.1% hits; in the data active = inhibition above about 75%; tested in HMLE shEcad cells
Beta cell apopt: blocks beta cell apoptosis. INS-1E cytokine-induced death, ATP luminescence, 48 h; percent of positive-control rescue, neutral wells zero. 300,000 compounds, 0.8% hits. protection from apoptosis, % (no concentration beside the values). AID 435005;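 active = Every replicate reaches about 75%, or at least half do and their mean reaches it too, limit read from the data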;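 also: 0% = cytokine-treated negative control wells and 100% = positive control rescue; higher means more ATP so stronger rescue from cytokine killing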
T cruzi repl: T. cruzi replication inhibition; 300,000 compounds, 1.4% hits; inhibition, % (test concentration not listed); T. cruzi beta-gal in NIH3T3, luminescence, 90 h; AID 1885;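 active = mean inhibition across valid replicates above about 55%, limit read from the data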;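 also: signal also drops with host cell toxicity which is not excluded here; 0% = plate median of DMSO wells and 100% = zero luminescence signal; higher percent means less beta-gal luminescence so fewer parasites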
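System: mouse NIH/3T3 fibroblasts infected with β-gal-expressing T. cruzi Tulahuen C4 / Input: NIH/3T3 cells, 5,000 per well / Buffer or medium: Low-serum DMEM with 2% FBS / Probe or stimulus: 5000 reporter trypomastigotes per well / Schedule: ≥90 h infection period, 3 h prior cell attachment / Measured by: GalScreen luminescence, 60 min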
WT yeast gro inh: growth inhibition of WT yeast, mitochondrial fusion screen; 190,000 compounds, 2.1% hits; inhibition, % at 10 µM; mitochondrial fusion phenotypic screen, WT strain; AID 1362; in the data active = inhibition above about 58%; tested in S. cerevisiae
SUMO Mot1 rescue: SUMOylation pathway inhibition by Mot1-301 growth rescue. growth rescue, % at 18.8 µM. S. cerevisiae Mot1-301 growth rescue, ATP luminescence, 38.5C; percent above DMSO median, 100 means doubled. 320,000 compounds, 1% hits;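 active = every valid replicate shows activation above 250% relative to neutral control wells; inactive = the rest, any valid replicate at or below 250%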;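 also: OY570 slx delta 5 strain wells were the positive control but not used for scaling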
Starred values were filed as active, the others as inactive; / = no result shown. Most compounds without a hit are left out; they make up all but 4.8% or so of the library.

SMILES	Efflux pump mplx	CSC inhib	Beta cell apopt	T cruzi repl	WT yeast gro inh	SUMO Mot1 rescue
CC(C)CC(=O)N1CCN(C(=O)c2ccc(F)cc2)CC1	0	55	33	-17	/	-11
CCc1nc2ccccc2n1CC(=O)NC1CCS(=O)(=O)C1 (configuration not stated)	0	-15	-3	/	/	-19
CCCC(=O)NNC(=O)CC(=O)Nc1ccccc1C(=O)O	0	-5	-1	-13	/	-5
O=C(Nc1ccc(Cl)c([N+](=O)[O-])c1)c1ccc(NCCCN2CCOCC2)c([N+](=O)[O-])c1	-1	/	12	55*	6	406
COc1ccc(/C=C/CN2CCCC(CCC(=O)NCc3ccc(F)c(F)c3)C2)cc1 (configuration not stated)	0	-2	-2	68*	-1	-1
N#Cc1c(N2CCCC2)ccc(Br)c1Cl	0	1	3	-5	/	119
O=C(Cn1cnc2cc([N+](=O)[O-])ccc2c1=O)Nc1ccccc1-c1ccccc1	0	6	2	58*	/	4
Cc1ccc(Nc2cc(C)c3ccc(O)cc3n2)cc1C	0	86*	0	27	/	109
CC(C)(C)NS(=O)(=O)c1ccc(NC(=O)c2cc(-c3ccccc3)nc3ccccc23)cc1	0	0	16	59*	12	4
O=C(c1ccc(CNS(=O)(=O)c2ccc(Br)cc2)cc1)N1CCCC1	0	-6	-9	-2	-4	4
Fc1ccc(-c2cc(-c3nnc4n3CCCCC4)c3ccccc3n2)cc1	0	-8	97*	-2	-8	-4
O=C(NC1CCCCC1)C(c1cccs1)N(C(=O)Cc1c[nH]c2ccccc12)c1ccc(F)cc1 (configuration not stated)	0	-4	5	57*	57	40
CCSc1nnc([C@H](Cc2ccccc2)NC(=O)OC(C)(C)C)o1	0	-13	-8	2	14	3
CCOC(=O)/C(=C/c1c2ccccc2cc2ccccc12)NC(=O)c1ccccc1	0	22	11	7	60*	69
CCCC(C)C(=O)Nc1ccncc1 (configuration not stated)	0	-5	1	10	-16	-2
CCC(C)NC(=O)c1nc2c(nnn2Cc2ccccc2Cl)c(=O)[nH]1 (configuration not stated)	0	16	2	12	-26	9
O=C1NC(=Nc2ccccc2)SC1(CO)CO	0	-4	-6	2	/	15
O=S(=O)(c1ccc2c(c1)OCCO2)N1CCN(c2ncnc3sccc23)CC1	0	23	81*	-65	-4	-2
CS(=O)(=O)c1ccc(C(=O)OCc2nnc(-c3ccccc3)o2)cc1[N+](=O)[O-]	/	/	/	76*	15	/
CCOC(=O)C1CCCN(C(=O)c2cccc(S(=O)(=O)N(Cc3ccccc3)c3ccccc3OC)c2)C1 (configuration not stated)	0	-5	1	56*	/	-4
CCOC(=O)C1CCCN(CC(=O)NC2=Nc3ccccc3N=C(C)C2c2ccccc2)C1 (configuration not stated)	0	-3	9	3	10	8
COc1ccc2oc(C(=O)Nc3nc(-c4ccccn4)cs3)c(C)c2c1	0	30	12	70*	/	46
Cc1ccc(N=Nc2c(N)nn(-c3ccccc3)c2N)cc1	0	-2	-5	-27	11	22
C/C(=N\Nc1nc(C(C)(C)C)cs1)c1ccccc1	0	10	15	73*	/	36
Cc1nc2c3cc(F)ccc3n(Cc3ccccc3F)c2s1	0	55	-2	-54	35	-7
SMILES	Efflux pump mplx	CSC inhib	Beta cell apopt	T cruzi repl	WT yeast gro inh	SUMO Mot1 rescue
Cc1ccc(C(C(=O)NC(C)(C)C)N(Cc2ccc3c(c2)OCO3)C(=O)c2ccc(CN3CCOCC3)o2)o1 (configuration not stated)	0	-7	-3	4	1	-14
Fc1ccc(C(c2nnnn2C2CCCC2)N(Cc2ccco2)CC2CCCO2)cc1 (configuration not stated)	0	-2	-16	24	14	-5
Cc1ccc(NC(=S)NC(=O)c2cncc(Br)c2)c(C)c1	0	-11	-7	-9	/	4
C=CCNC(=S)N(C1CCCCC1)C1CCCCC1	0	0	-1	-7	72*	18
O=C(OCc1cc([N+](=O)[O-])cc2c1OCOC2)c1ccc2ccccc2n1	0	7	-6	-6	13	292*
CN1/C(=C\C(=O)CSc2nncn2C)C(C)(C)c2ccccc21	0	-6	45	-3	4	/
Cc1onc(-c2ccccc2Cl)c1C(=O)NC1CCCCCC1	0	-3	6	14	/	-12
CC1=C/C(=N\Nc2ccccc2[N+](=O)[O-])CC(C)(C)C1	0	-7	2	9	64*	44
